Assay results: ChEMBL document CHEMBL3286267, “Discovery of MK-4409, a Novel Oxazole FAAH Inhibitor for the Treatment of Inflammatory and Neuropathic Pain” (ACS Med Chem Lett, 2014)
In brackets after ≈: the same amount, converted by molar mass. Activity calls are given as the source filed them. The rule behind the calls is not given here.

Experiments:
Rattus norvegicus [1] = test: Antiallodynic activity in Harlan rat spinal nerve ligation model of neuropathic pain assessed as reversal of allodynia at 21 mg/kg, po; format: functional, organism-based; set-up: dose 21 mg/kg
How it was run: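 Rat spinal nerve ligation model of neuropathic pain, scored as percent reversal of allodynia after dosing. A rota-rod test run alongside served as a counterscreen for motor impairment.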

[2] = Half life in rat at 1 mg/kg, iv and 2 mg/kg, po; format: ADME, organism-based; details: in vivo
How it was run: (§1)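 Rat PK given 1 mg/kg iv in DMSO/PEG400/H2O 20/60/20 and 2 mg/kg po in either Imwitor/Tween 1/1 or PEG400/Tween80/H2O 40/10/50. Half-life, clearance, volume of distribution, dose-normalized AUC (AUCN) and oral bioavailability were derived.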

Rattus norvegicus [3] = test: Analgesic activity in Sprague-Dawley rat complete Freund's adjuvant-induced inflammatory pain model assessed as reversal of mechanical allodynia at 30 mg/kg/day, po measured up to 10 days; format: functional, organism-based
How it was run: (§2)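 Chronic paradigm in the CFA inflammatory pain model in rats (intraplantar complete Freund's adjuvant in the hind paw). Daily oral dosing continued for up to 10 days, with a pan CB agonist run for comparison. Allodynia was followed over the days. Plasma exposures were sampled at 3 and 24 h after dosing at 30 mg/kg.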

[4] = Plasma concentration in Sprague-Dawley rat at 30 mg/kg/day, po measured after 3 hrs on day 2; format: ADME, organism-based; set-up: route oral; how it was run: as §2
[5] = Plasma concentration in Sprague-Dawley rat at 30 mg/kg/day, po measured after 3 hrs on day 3; format: ADME, organism-based; set-up: route oral; how it was run: as §2
[6] = Plasma concentration in Sprague-Dawley rat at 30 mg/kg/day, po measured after 3 hrs on day 10; format: ADME, organism-based; set-up: route oral; how it was run: as §2
[7] = Clearance in rat at 1 mg/kg, iv and 2 mg/kg, po; format: ADME, organism-based; details: in vivo; how it was run: as §1
[8] = Plasma concentration in Sprague-Dawley rat at 30 mg/kg/day, po measured after 24 hrs on day 9; format: ADME, organism-based; set-up: route oral; how it was run: as §2
Rattus norvegicus [9] = test: Analgesic activity in Sprague-Dawley rat complete Freund's adjuvant-induced inflammatory pain model assessed as reversal of mechanical allodynia at 10 mg/kg, po single dose measured after 3 hrs; format: functional
How it was run: (§3)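 Inflammatory pain induced in rats by intraplantar injection of complete Freund's adjuvant into the hind paw. Mechanical allodynia was assessed at 1 and 3 h after a single oral dose. For each rat, percent reversal = (postdose – predose)/(preinjury – predose), averaged over n = 6.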

Rattus norvegicus [10] = test: Analgesic activity in Sprague-Dawley rat complete Freund's adjuvant-induced inflammatory pain model assessed as reversal of mechanical allodynia at 30 mg/kg, po single dose measured after 1 hr; format: functional; how it was run: as §3
[11] = Inhibition of human vesicular monoamine transporter
How it was run: (§4)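 In vitro assays, with values reported as the average of at least three duplicates.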

Rattus norvegicus [12] = test: Antiallodynic activity in Harlan rat spinal nerve ligation model of neuropathic pain assessed as reversal of allodynia at 3 mg/kg, po; format: functional
Rattus norvegicus [13] = test: Toxicity in Harlan rat assessed as motor impairment at 3 mg/kg, po by rotarod test; format: organism-based; set-up: dose 3 mg/kg, route oral; details: in vivo
[14] = Plasma concentration in Sprague-Dawley rat at 30 mg/kg/day, po measured after 3 hrs on day 5; format: ADME, organism-based; set-up: route oral; how it was run: as §2
[15] = Plasma concentration in Sprague-Dawley rat at 30 mg/kg/day, po measured after 24 hrs on day 10; format: ADME, organism-based; set-up: route oral; how it was run: as §2
[16] = target: Voltage-gated inwardly rectifying potassium channel KCNH2 (Homo sapiens, UniProt Q12809); test: Displacement of [35S]MK-499 from human ERG
How it was run: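 hERG K+ channel binding assay measuring displacement of the radiolabelled channel blocker [35S]MK-499. Values are averages of at least three duplicates.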

[17] = Volume of distribution at steady state in rat at 1 mg/kg, iv and 2 mg/kg, po; format: ADME, organism-based; details: in vivo, read-out: Vdss; how it was run: as §1
[18] = Plasma concentration in Sprague-Dawley rat at 30 mg/kg/day, po measured after 3 hrs on day 8; format: ADME, organism-based; set-up: route oral; how it was run: as §2
Rattus norvegicus [19] = test: Analgesic activity in Sprague-Dawley rat complete Freund's adjuvant-induced inflammatory pain model assessed as reversal of mechanical allodynia at 10 mg/kg, po single dose measured after 1 hr; format: functional; how it was run: as §3
[20] = Plasma concentration in Sprague-Dawley rat at 30 mg/kg/day, po measured after 24 hrs on day 5; format: ADME, organism-based; set-up: route oral; how it was run: as §2
[21] = Bioavailability in rat at 1 mg/kg, iv and 2 mg/kg, po; format: ADME, organism-based; details: in vivo; how it was run: as §1
[22] = Plasma concentration in Sprague-Dawley rat at 30 mg/kg/day, po measured after 3 hrs on day 9; format: ADME, organism-based; set-up: route oral; how it was run: as §2
[23] = Fraction unbound in rat plasma; format: ADME, cell-free
[24] = Fraction unbound in rhesus monkey plasma; format: ADME, cell-free, Macaca mulatta
[25] = Plasma concentration in Sprague-Dawley rat at 30 mg/kg/day, po measured after 3 hrs on day 1; format: ADME, organism-based; set-up: route oral; how it was run: as §2
[26] = target: T1, Fatty-acid amide hydrolase 1 (Rattus norvegicus, UniProt P97612); test: Inhibition of rat FAAH lysate using AMCAA as substrate by fluorescence assay; how it was run: as §4
T1 sequence (P97612 whole entry): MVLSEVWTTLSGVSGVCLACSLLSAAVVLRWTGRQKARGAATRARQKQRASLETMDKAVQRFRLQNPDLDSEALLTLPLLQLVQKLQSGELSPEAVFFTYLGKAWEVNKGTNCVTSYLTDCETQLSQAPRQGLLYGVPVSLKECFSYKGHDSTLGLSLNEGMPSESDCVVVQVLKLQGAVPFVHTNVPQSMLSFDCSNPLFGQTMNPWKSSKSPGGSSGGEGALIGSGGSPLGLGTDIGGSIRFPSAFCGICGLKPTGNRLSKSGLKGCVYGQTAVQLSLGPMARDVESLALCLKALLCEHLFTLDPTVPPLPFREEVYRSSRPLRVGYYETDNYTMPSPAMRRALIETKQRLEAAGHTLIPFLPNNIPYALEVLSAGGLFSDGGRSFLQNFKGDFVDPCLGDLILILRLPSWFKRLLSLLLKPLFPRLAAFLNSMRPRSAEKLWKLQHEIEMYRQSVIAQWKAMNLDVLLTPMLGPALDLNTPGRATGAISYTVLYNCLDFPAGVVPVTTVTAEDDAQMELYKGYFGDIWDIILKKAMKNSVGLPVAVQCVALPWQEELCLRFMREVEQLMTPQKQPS

Rattus norvegicus [27] = test: Dose normalized AUC in rat at 1 mg/kg, iv and 2 mg/kg, po; format: ADME, organism-based; details: in vivo; how it was run: as §1
[28] = Plasma concentration in Sprague-Dawley rat at 30 mg/kg/day, po measured after 24 hrs on day 2; format: ADME, organism-based; set-up: route oral; how it was run: as §2
[29] = Fraction unbound in dog plasma; format: ADME, cell-free, Canis lupus familiaris
[30] = Plasma concentration in Sprague-Dawley rat at 30 mg/kg/day, po measured after 24 hrs on day 8; format: ADME, organism-based; set-up: route oral; how it was run: as §2
[31] = Plasma concentration in Sprague-Dawley rat at 30 mg/kg/day, po measured after 24 hrs on day 3; format: ADME, organism-based; set-up: route oral; how it was run: as §2
Rattus norvegicus [32] = test: Analgesic activity in Sprague-Dawley rat complete Freund's adjuvant-induced inflammatory pain model assessed as reversal of mechanical allodynia at 30 mg/kg, po single dose measured after 3 hrs; format: functional; how it was run: as §3
[33] = Fraction unbound in human plasma; format: ADME, cell-free
[34] = target: T2, Fatty-acid amide hydrolase 1 (Homo sapiens, UniProt O00519); test: Inhibition of human FAAH lysate using AMCAA as substrate by fluorescence assay; how it was run: as §4
T2 sequence (O00519 whole entry): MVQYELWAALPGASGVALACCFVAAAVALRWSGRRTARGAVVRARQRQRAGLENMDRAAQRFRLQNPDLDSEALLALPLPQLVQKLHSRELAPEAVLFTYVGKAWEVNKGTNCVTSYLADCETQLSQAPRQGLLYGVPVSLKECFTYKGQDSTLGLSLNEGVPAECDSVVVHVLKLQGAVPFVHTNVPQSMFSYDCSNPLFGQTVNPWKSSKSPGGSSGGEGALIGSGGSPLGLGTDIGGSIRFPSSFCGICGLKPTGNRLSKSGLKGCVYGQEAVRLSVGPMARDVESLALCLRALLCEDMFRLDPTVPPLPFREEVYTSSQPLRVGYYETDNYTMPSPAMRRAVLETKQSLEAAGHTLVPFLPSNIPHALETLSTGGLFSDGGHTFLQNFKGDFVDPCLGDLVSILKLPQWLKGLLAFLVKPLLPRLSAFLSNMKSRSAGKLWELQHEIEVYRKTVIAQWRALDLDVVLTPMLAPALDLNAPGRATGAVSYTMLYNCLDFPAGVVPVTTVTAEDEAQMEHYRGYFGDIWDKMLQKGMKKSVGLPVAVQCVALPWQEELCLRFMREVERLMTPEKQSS

[35] = Solubility in fasted state simulated intestinal fluid; format: ADME

Sequence of Voltage-gated inwardly rectifying potassium channel KCNH2 (Q12809 whole entry): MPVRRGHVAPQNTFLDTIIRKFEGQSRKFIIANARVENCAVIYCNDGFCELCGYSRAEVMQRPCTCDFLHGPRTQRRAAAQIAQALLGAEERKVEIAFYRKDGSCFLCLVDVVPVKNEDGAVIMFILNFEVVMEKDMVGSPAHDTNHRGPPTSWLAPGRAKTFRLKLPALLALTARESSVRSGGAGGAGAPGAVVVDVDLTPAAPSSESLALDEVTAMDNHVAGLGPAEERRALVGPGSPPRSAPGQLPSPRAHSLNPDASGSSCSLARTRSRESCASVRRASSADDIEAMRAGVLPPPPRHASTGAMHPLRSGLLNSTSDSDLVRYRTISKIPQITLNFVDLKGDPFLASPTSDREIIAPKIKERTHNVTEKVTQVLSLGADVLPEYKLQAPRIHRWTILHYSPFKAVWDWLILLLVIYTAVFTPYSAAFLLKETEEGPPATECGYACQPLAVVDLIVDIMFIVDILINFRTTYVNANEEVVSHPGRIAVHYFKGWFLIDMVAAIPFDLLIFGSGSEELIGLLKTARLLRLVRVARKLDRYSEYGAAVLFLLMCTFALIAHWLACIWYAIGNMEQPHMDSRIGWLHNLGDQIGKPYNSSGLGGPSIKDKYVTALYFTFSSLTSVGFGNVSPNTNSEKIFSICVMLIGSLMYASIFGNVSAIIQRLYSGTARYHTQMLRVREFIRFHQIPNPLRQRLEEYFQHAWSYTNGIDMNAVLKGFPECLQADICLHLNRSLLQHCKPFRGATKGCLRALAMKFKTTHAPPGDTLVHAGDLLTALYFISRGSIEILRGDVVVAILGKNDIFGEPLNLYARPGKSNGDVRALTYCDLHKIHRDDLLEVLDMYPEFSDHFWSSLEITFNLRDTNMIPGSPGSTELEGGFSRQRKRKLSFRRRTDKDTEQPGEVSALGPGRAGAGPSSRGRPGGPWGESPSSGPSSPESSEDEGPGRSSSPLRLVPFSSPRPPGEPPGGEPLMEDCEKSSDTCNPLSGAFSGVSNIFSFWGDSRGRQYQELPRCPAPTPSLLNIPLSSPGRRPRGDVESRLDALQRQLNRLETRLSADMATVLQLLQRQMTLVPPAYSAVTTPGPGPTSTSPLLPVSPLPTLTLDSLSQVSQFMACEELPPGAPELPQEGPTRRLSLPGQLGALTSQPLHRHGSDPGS

Row | Structure (SMILES) | half-life [2] [h] | clearance [7] [mL/min/kg] | Activity (Rattus norvegicus [9]) [%] | Activity (Rattus norvegicus [10]) [%] | EC50 [11] [µM] | Ki [16] [µM] | Vd [17] [L/kg] | Activity (Rattus norvegicus [19]) [%] | bioavailability [21] [%] | IC50 [26] [µM] | AUC/dose (Rattus norvegicus [27]) [µM·kg·h/mg] | Activity (Rattus norvegicus [32]) [%] | IC50 [34] [µM] | further results
1 | NC(=O)c1cccc(-c2cccc(OC(=O)NC3CCCCC3)c2)c1 | – | – | – | – | – | – | – | – | – | – | – | – | – | Activity (Rattus norvegicus [1]): Active
2 | CC(C)(O)c1ccc(-c2nc(-c3ccc(F)cc3)oc2Sc2ccc(Cl)cn2)cn1 | 4.3 | 20 | 51 | 70 | > 20 | 1.25 | 6.2 | 49 | 120 | 0.011 | 2.2 | 71 | 0.011 | Activity (Rattus norvegicus [3]): Active; concentration at 3 h [4]: 8 µM; concentration at 3 h [5]: 11.9 µM; concentration at 3 h [6]: 14.2 µM; concentration at 24 h [8]: 8.3 µM; inhibition in vivo at 3 mg/kg (Rattus norvegicus [12]): 50%; Activity (Rattus norvegicus [13]): Non-toxic; concentration at 3 h [14]: 13.2 µM; concentration at 24 h [15]: 7.9 µM; concentration at 3 h [18]: 12.2 µM; concentration at 24 h [20]: 6.5 µM; concentration at 3 h [22]: 13.7 µM; fraction unbound [23]: 0.029; fraction unbound [24]: 0.008; concentration at 3 h [25]: 5.4 µM; concentration at 24 h [28]: 2.1 µM; fraction unbound [29]: 0.012; concentration at 24 h [30]: 7.3 µM; concentration at 24 h [31]: 4.1 µM; fraction unbound [33]: 0.016
3 | Clc1ccc(Sc2cn(-c3cccnc3)nc2-c2ccc(-c3ncon3)cc2)cc1 | 2.57 | 34 | – | 49 | 0.137 | 5.21 | 7.8 | – | 35 | 0.0048 | 0.39 | 62 | 0.013 | solubility [35]: 27 µg/mL (≈ 62.5 µM)
4 | Clc1ccc(Sc2cn(-c3ccccc3)nc2-c2ccc3c(c2)OCCO3)cc1 | – | – | – | – | – | > 30 | – | – | – | 0.008 | – | – | 0.027 | –
5 | CS(=O)(=O)c1ccc(-c2nc(-c3ccc(F)cc3)oc2Sc2ccc(Cl)cn2)cc1 | – | – | 44 | – | 14 | 2.5 | – | 46 | – | 0.021 | – | – | – | –
